# Assay results published in ChEMBL document CHEMBL4130343, “Design, synthesis, and evaluation of benzofuran derivatives as novel anti-pancreatic carcinoma agents via interfering the hypoxia environment by targeting HIF-1α pathway” (Eur J Med Chem, 2017).
# Activity calls are given as the source filed them. No cut-off for these calls is given here.
# What was measured:
# [1] = target: Hypoxia-inducible factor 1-alpha (Homo sapiens) (UniProt Q16665); assay: Inhibition of HIF-1alpha (unknown origin) expressed in HEK293 cells under hypoxia condition after 24 hrs by luciferase reporter gene assay; format: cell-based
# Sequence of Hypoxia-inducible factor 1-alpha (Homo sapiens) (Q16665 whole entry, looked up): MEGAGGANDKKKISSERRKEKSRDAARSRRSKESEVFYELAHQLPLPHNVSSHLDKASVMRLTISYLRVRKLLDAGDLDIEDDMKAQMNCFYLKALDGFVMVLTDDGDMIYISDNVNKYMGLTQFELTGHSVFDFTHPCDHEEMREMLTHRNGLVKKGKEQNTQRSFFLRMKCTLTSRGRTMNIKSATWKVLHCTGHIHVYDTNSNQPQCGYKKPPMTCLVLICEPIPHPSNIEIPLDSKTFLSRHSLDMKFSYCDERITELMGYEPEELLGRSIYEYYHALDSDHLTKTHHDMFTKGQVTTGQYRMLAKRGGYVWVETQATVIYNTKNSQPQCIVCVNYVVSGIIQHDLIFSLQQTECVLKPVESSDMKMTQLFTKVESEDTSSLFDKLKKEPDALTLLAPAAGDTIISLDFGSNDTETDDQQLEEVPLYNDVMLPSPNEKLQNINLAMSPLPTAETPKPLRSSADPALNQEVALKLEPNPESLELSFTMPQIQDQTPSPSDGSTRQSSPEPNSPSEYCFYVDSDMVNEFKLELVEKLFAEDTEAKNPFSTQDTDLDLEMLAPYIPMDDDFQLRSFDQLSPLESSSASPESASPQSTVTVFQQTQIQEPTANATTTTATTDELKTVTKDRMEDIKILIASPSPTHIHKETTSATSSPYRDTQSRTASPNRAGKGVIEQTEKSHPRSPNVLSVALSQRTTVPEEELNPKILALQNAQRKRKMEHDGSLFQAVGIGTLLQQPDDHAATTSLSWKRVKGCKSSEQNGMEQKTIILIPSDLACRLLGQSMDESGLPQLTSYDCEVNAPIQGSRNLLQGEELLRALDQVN
# Procedure, shortened: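 HEK293 cells were co-transfected with HRE-luciferase and pRL-SV40 plasmids for 6 h. Cells were then treated with compound under hypoxia (1% O₂, 94% N₂, 5% CO₂, 37 °C) for 24 h. Activity was read by dual-luciferase assay on a luminometer.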
# [2] = Distribution co-efficient, log D of the compound at pH 7.4; format: physicochemical; conditions: buffer
# Procedure, shortened: (§1)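 Intrinsic aqueous solubility and log D at pH 7.4 were measured on a pION Gemini Profiler.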
# MCF7 = assay: Antiproliferative activity against human MCF7 cells after 48 hrs by MTT assay; format: functional, cell-based; conditions: MCF7, 48 h
# Procedure, shortened: (§2)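 Cells were seeded at 5×10^5 cells/mL overnight and exposed to graded compound concentrations for 48 h. MTT (5 mg/mL stock) was added for 4 h at 37 °C, and formazan was dissolved in DMSO. Absorbance was read at 570 nm. IC₅₀ was fitted from the curves; values are mean ± SD, n = 3.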
# PANC-1 [3] = assay: Anticlonogenic activity against human PANC1 cells after 2 weeks by crystal violet staining-based assay; format: functional, cell-based
# Procedure, shortened: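 PANC-1 cells were seeded at 100 cells/well overnight, then exposed to graded compound concentrations for 14 days with medium changed every three days. Colonies were fixed in 10% ethanol for 10 min and stained with 0.5% crystal violet in 25% ethanol for 10 min. Plates were dried and scanned.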
# PANC-1 [4] = assay: Antitumor activity against human PANC1 cells xenografted in nude mouse assessed as decrease in tumor volume at 15 to 60 mg/kg, ip administered every 2 days for 21 days; format: functional, organism-based
# Procedure, shortened: (§3)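 Female nude mice received 1×10^7 PANC-1 cells subcutaneously in the right flank. After 4 weeks, mice bearing tumors averaging 100 mm³ were randomized into five groups. Dosing was 15, 30 or 60 mg/kg i.p. every two days for 21 days. Tumor volume = width² × length/2; tumors were weighed at sacrifice, and body weight was monitored.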
# PANC-1 [5] = assay: Induction of apoptosis in human PANC1 cells after 24 hrs by annexin V/propidium iodide staining-based flow cytometric method; format: functional, cell-based
# PANC-1 [6] = assay: Induction of apoptosis in human PANC1 cells assessed as late apoptotic cells at 1 uM after 24 hrs by annexin V/propidium iodide staining-based flow cytometric method (reference value: 2.65%); format: functional
# [7] = AUC (0 to t) in rat at 10 mg/kg, po after 0.083 to 24 hrs by LC-MS/MS method; format: ADME, organism-based; parameters: dose 10 mg/kg, time upper 24 hr, time lower 0.083 hr, route oral; conditions: in vivo
# [8] = Half life in rat at 10 mg/kg, ip after 0.083 to 24 hrs by LC-MS/MS method; format: ADME, organism-based; conditions: in vivo
# [9] = AUC (0 to t) in rat at 10 mg/kg, iv after 0.083 to 24 hrs by LC-MS/MS method; format: ADME, organism-based; parameters: time upper 24 hr, time lower 0.083 hr, dose 10 mg/kg, route intravenous; conditions: in vivo
# [10] = Bioavailability in rat at 10 mg/kg, ip after 0.083 to 24 hrs by LC-MS/MS method; format: ADME, organism-based; conditions: in vivo
# PANC-1 [11] = assay: Induction of apoptosis in human PANC1 cells assessed as early apoptotic cells at 1 uM after 24 hrs by annexin V/propidium iodide staining-based flow cytometric method (reference value: 7.25%); format: functional
# PANC-1 [12] = assay: Induction of apoptosis in human PANC1 cells assessed as late apoptotic cells at 2 uM after 24 hrs by annexin V/propidium iodide staining-based flow cytometric method (reference value: 2.65%); format: functional
# PANC-1 [13] = assay: Antiproliferative activity against human PANC1 cells after 48 hrs by MTT assay; format: functional, cell-based; conditions: PANC-1, 48 h; procedure, shortened: as §2
# PANC-1 [14] = assay: Antitumor activity against human PANC1 cells xenografted in nude mouse assessed as inhibition of tumor weight at 30 mg/kg, ip administered every 2 days for 21 days relative to vehicle-treated control; format: functional; conditions: PANC-1, ip; procedure, shortened: as §3
# A549 = assay: Antiproliferative activity against human A549 cells after 48 hrs by MTT assay; format: functional, cell-based; conditions: A549, 48 h; procedure, shortened: as §2
# PANC-1 [15] = assay: Induction of apoptosis in human PANC1 cells assessed as early apoptotic cells at 0.1 uM after 24 hrs by annexin V/propidium iodide staining-based flow cytometric method (reference value: 7.25%); format: functional
# Mus musculus [16] = assay: Downregulation of CD31 expression in human PANC1 cells xenografted in nude mouse at 15 to 60 mg/kg, ip administered every 2 days for 21 days by immunohistochemical method; format: functional, organism-based
# Procedure, shortened: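 Tumors came from the PANC-1 nude-mouse xenografts dosed at 15, 30 or 60 mg/kg i.p. every two days for 21 days. Tumor sections were stained immunohistochemically with antibodies against CD31, HIF-1α and VEGF.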
# [17] = Effective permeability of the compound at pH 7.4 by PAMPA; format: ADME; conditions: read-out: Peff
# Procedure, shortened: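 Effective permeability was measured by double-sink PAMPA on a pION PAMPA Explorer.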
# PANC-1 [18] = assay: Induction of apoptosis in human PANC1 cells assessed as dead cells at 2 uM after 24 hrs by annexin V/propidium iodide staining-based flow cytometric method (reference value: 0.60%); format: functional
# [19] = Intrinsic aqueous solubility of the compound; format: physicochemical; conditions: read-out: Intrinsic_solubility; procedure, shortened: as §1
# PANC-1 [20] = assay: Induction of apoptosis in human PANC1 assessed as decrease in PARP levels at 0.1 to 1 uM after 24 hrs by Western blot method; format: functional, cell-based
# Procedure, shortened: (§4)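 PANC-1 cells were treated with graded compound concentrations for 24 h, then lysed. Proteins were separated by SDS-PAGE and blotted to PVDF. Blots were probed for PARP, cleaved PARP, caspase-3, cleaved caspase-3, caspase-9 and cleaved caspase-9, with GAPDH as loading control, and read by infrared imaging. Bands were quantified by densitometry as ratios normalized to GAPDH.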
# HCT-116 = assay: Antiproliferative activity against p53-deficient human HCT116 cells after 48 hrs by MTT assay; format: functional, cell-based; conditions: HCT-116, 48 h; procedure, shortened: as §2
# PANC-1 [21] = assay: Induction of apoptosis in human PANC1 cells assessed as dead cells at 0.1 uM after 24 hrs by annexin V/propidium iodide staining-based flow cytometric method (reference value: 0.60%); format: functional
# PANC-1 [22] = assay: Induction of apoptosis in human PANC1 assessed as increase in cleaved caspase-3 levels at 0.1 to 1 uM after 24 hrs by Western blot method; format: functional, cell-based; procedure, shortened: as §4
# Mus musculus [23] = assay: Toxicity in nude mouse xenografted with human PANC1 cells assessed as effect on quality of life at 15 to 60 mg/kg, ip administered every 2 days for 21 days measured during compound dosing; format: organism-based; conditions: in vivo
# Procedure, shortened: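 Female nude mice were implanted s.c. in the right flank with 1×10^7 PANC-1 cells. After 4 weeks, mice with tumours averaging 100 mm³ were randomized into five groups. They were dosed i.p. at 15, 30 or 60 mg/kg every two days for 21 days and monitored for toxicity, tumour growth and body weight.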
# MDA-MB-231 = assay: Antiproliferative activity against human MDA-MB-231 cells after 48 hrs by MTT assay; format: functional, cell-based; conditions: MDA-MB-231, 48 h; procedure, shortened: as §2
# [24] = Plasma concentration in rat at 10 mg/kg, iv after 36 hrs by LC-MS/MS method; format: ADME, organism-based
# Procedure, shortened: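 Rats, n = 6 per group, each given a single 10 mg/kg dose. Blood was collected into heparinized tubes and centrifuged at 4 °C and 8000 rpm for 5 min. Plasma was analysed by LC–MS/MS.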
# PANC-1 [25] = assay: Induction of apoptosis in human PANC1 cells assessed as viable cells at 1 uM after 24 hrs by annexin V/propidium iodide staining-based flow cytometric method (reference value: 89.5%); format: functional; conditions: PANC-1, 24 h, read-out: Activity
compound,measurement,setting,value
Cc1c(C(=O)NC2CCN(C)CC2)oc2ccc(N(Cc3ccc(Br)cc3)S(=O)(=O)c3ccc(Br)cc3)cc12,inhibition,[1],Dose-dependent effect
same,logD,[2],3.15
same,IC50,MCF7,2.39 µM
same,Activity,PANC-1 [3],Dose-dependent effect
same,Activity,PANC-1 [4],Active
same,Activity,PANC-1 [5],Dose-dependent effect
same,Activity,PANC-1 [6],45.6%
same,AUC(0-t),[7],1080 ng·h/mL
same,half-life,[8],7.09 h
same,AUC(0-t),[9],7220 ng·h/mL
same,bioavailability,[10],86.1%
same,Activity,PANC-1 [11],3.55%
same,Activity,PANC-1 [12],51.15%
same,IC50,PANC-1 [13],1.07 µM
same,inhibition in vivo at 30 mg/kg,PANC-1 [14],66.4%
same,IC50,A549,2.68 µM
same,Activity,PANC-1 [15],4.45%
same,Activity,Mus musculus [16],Active
same,Papp,[17],6.54 ×10⁻⁶ cm/s
same,Activity,PANC-1 [18],0.45%
same,solubility,[19],30.2 µg/mL
same,Activity,PANC-1 [20],Active
same,IC50,HCT-116,1.61 µM
same,Activity,PANC-1 [21],0.8%
same,Activity,PANC-1 [22],Active
same,Activity,Mus musculus [23],Non-Toxic
same,IC50,MDA-MB-231,1.9 µM
same,concentration at 36 h,[24],> 10 ng/mL
same,viability at 1 µM,PANC-1 [25],50.6%
